{"data": "Measurements collected from several papers", "target": "Tyrosine-protein kinase Yes (YES1, Homo sapiens, UniProt P07947)"}
{"SMILES": "Cc1nn(C)cc1-c1nc2c(N3CCN(Cc4ccc(Cl)cc4)CC3)c(Cl)cnc2[nH]1", "observed": "binding", "technique": "competition with immobilised ligand", "concentration": "1 µM", "endpoint": "remaining binding", "value": "96%"}
{"SMILES": "Nc1ncc(-c2nc(N3CCOCC3)nc(N3CCOCC3)n2)c(C(F)F)n1", "observed": "binding", "technique": "competition with immobilised ligand", "concentration": "10 µM", "endpoint": "remaining binding", "value": "80%"}
{"SMILES": "C#Cc1n[nH]c2c(-c3cn([C@@H](C)c4ccccn4)c(=O)[nH]c3=O)cc(F)cc12", "observed": "enzyme activity", "action": "inhibitor", "concentration": "0.1 µM", "endpoint": "inhibition", "value": "-3.4%"}
{"SMILES": "COc1ncccc1-c1cnn2ccc(N3CCN(C(=O)OC(C)C)CC3)nc12", "observed": "binding", "technique": "competition with immobilised ligand", "concentration": "1 µM", "endpoint": "remaining binding", "value": "100%"}
{"SMILES": "CC(C)(C)c1cc(C=C(C#N)C#N)cc(Br)c1O", "observed": "enzyme activity", "action": "inhibitor", "concentration": "0.5 µM", "endpoint": "remaining activity", "value": "83%"}
{"SMILES": "Cn1cc(-c2cc(F)cc(N3CCn4c(cc5c4CCCC5)C3=O)c2CO)cc(Nc2ccc(N3CCN(C4COC4)CC3)cn2)c1=O", "observed": "enzyme activity", "action": "inhibitor", "concentration": "0.1 µM", "endpoint": "inhibition", "value": "11%"}
{"SMILES": "O=c1[nH]c2ccccc2n1C1CCN(Cc2ccc(-c3[nH]c4cc5ncnc5cc4nc3-c3ccccc3)cc2)CC1", "observed": "cell-free assay", "concentration": "0.5 µM", "endpoint": "remaining signal", "value": "90.8%"}
{"SMILES": "Cn1cncc1[C@@](O)(COc1ccc(C#N)cc1-c1ccc(OC(F)(F)F)cc1)c1ccc(C#N)cc1", "observed": "cell-free assay", "technique": "competition with immobilised ligand", "concentration": "1 µM", "endpoint": "remaining binding", "value": "100%"}
